Laboratory results reported in ChEMBL document CHEMBL1142379, “Substituted 2-oxo-azepane derivatives are potent, orally active gamma-secretase inhibitors” (Bioorg Med Chem Lett, 2008).
Active and inactive are the calls of the source. No cut-off for these calls is given here.

Key:
[1] = molecular target: Gamma-secretase; assay: Inhibition of human gamma secretase in HEK293 cells assessed as reduction of amyloid beta level by ELISA; format: cell-based
[2] = Clearance in human microsomes assessed per mg of protein; format: ADME, Microsome
Procedure, shortened: (§1)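 Intrinsic clearance in human and mouse liver microsomes, expressed as µl/min/mg protein.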

[3] = Clearance in mouse microsomes assessed per mg of protein; format: ADME, Liver, Microsome; procedure, shortened: as §1
[4] = Solubility of the compound; format: physicochemical
[5] = Distribution coefficient, log D of the compound; format: physicochemical; conditions: octanol/water
[6] = system: MDR1; assay: Permeability from apical to basolateral side of pig LLC-PK1 cell transfected with human MDR1; format: ADME, cell-based, Sus scrofa; conditions: read-out: permeability
Procedure, shortened: (§2)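 Bidirectional transport across LLC-PK1 monolayers exogenously expressing human MDR1 (P-gp), compound at 1 μM; apical-to-basolateral and reverse permeabilities measured, export ratio derived; run with and without elacridar (5 μM) as transport inhibitor. Passive permeability estimated from experiments with active transport inhibited.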

[7] = system: LLC-PK1; assay: Ratio of permeability from basolateral to apical over apical to basolateral side of the pig LLC-PK1 cell transfected with human MDR1 at 1 uM; format: ADME, cell-based, Sus scrofa; conditions: llc-pk1, 1 µM; procedure, shortened: as §2
[8] = system: LLC-PK1; assay: Ratio of permeability from basolateral to apical over apical to basolateral side of the pig LLC-PK1 cell transfected with human MDR1 at 1 uM in presence of elacridar; format: ADME, cell-based, Sus scrofa; conditions: llc-pk1, 1 µM; procedure, shortened: as §2
[9] = system: Mus musculus; assay: Inhibition of human gamma secretase expressed in PS2APP transgenic mouse at 20 mg/kg, po after 3 days; format: functional, organism-based; design: dose 20 mg/kg
Procedure, shortened: (§3)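 PS2APP transgenic mice (human APP driven by neuron-specific Thy1 promoter) dosed 3 × 20 mg/kg po or ip; γ-secretase inhibition read as accumulation of CTFβ in total brain by Western blot, chemiluminescent band quantified and normalized to an endogenous control protein; reference inhibitor LY411575.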

[10] = Ratio of drug level in brain to plasma in PS2APP transgenic mouse at 20 mg/kg, po after 2 hrs; format: ADME, organism-based; design: dose 20 mg/kg, route oral; conditions: read-out: BPR
Procedure, shortened: (§4)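 Single 20 mg/kg oral dose in mice; plasma and brain concentrations taken at 2 h, brain/plasma ratio calculated; N = 3.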

[11] = Drug level in PS2APP transgenic mouse brain at 20 mg/kg, po after 2 hrs; format: ADME, organism-based; design: dose 20 mg/kg, route oral; conditions: read-out: Drug uptake; procedure, shortened: as §4
[12] = system: Mus musculus; assay: Inhibition of human gamma secretase expressed in PS2APP transgenic mouse at 20 mg/kg, ip after 3 days; format: functional, organism-based; design: dose 20 mg/kg; procedure, shortened: as §3

| SMILES | IC50 [1] [nM] | microsomal CLint [2] [µL/min/mg] | microsomal CLint [3] [µL/min/mg] | further results |
| --- | --- | --- | --- | --- |
| O=C(NC1CC1)c1ccc(CN(C2CCCCNC2=O)S(=O)(=O)c2ccc(Cl)cc2)cc1 (centres undefined) | 170 |  |  |  |
| COc1ccc(CN(C2CCCCNC2=O)S(=O)(=O)c2ccc(Cl)cc2)cn1 (centres undefined) | 900 |  |  |  |
| O=C1NCCCCCC1N(Cc1ccc2c(c1)OCO2)S(=O)(=O)c1ccc(Cl)cc1 (centres undefined) | 9000 |  |  |  |
| CC1(C)CCCNC(=O)C1N(Cc1ccc(C(=O)NC2CC2)cc1)S(=O)(=O)c1ccc(Cl)cc1 (centres undefined) | 390 |  |  |  |
| COc1ccc(CN(C2CCCCNC2=O)S(=O)(=O)c2ccc(Cl)cc2)c(F)c1 (centres undefined) | 150 |  |  |  |
| O=C1NCCC1N(Cc1ccc2c(c1)OCO2)S(=O)(=O)c1ccc(Cl)cc1 (centres undefined) | > 20000 |  |  |  |
| CC1(C)CCC(N(Cc2ccc(C(=O)NC3CC3)cc2)S(=O)(=O)c2ccc(Cl)cc2)C(=O)NC1 (centres undefined) | 3500 |  |  |  |
| O=C(O)CCc1ccc(CN([C@@H]2CCCCNC2=O)S(=O)(=O)c2ccc(Cl)cc2)cc1 | 140 |  |  |  |
| O=C(NC1CC1)c1ccc(CN([C@@H]2CCC(F)(F)CNC2=O)S(=O)(=O)c2ccc(Cl)cc2)cc1 |  |  | 5.4 |  |
| O=C1NCCCC1N(Cc1ccc2c(c1)OCO2)S(=O)(=O)c1ccc(Cl)cc1 (centres undefined) | 14000 |  |  |  |
| COc1ccc(CN([C@@H]2CC(F)(F)CCNC2=O)S(=O)(=O)c2ccc(Cl)cc2)c(F)c1F |  | 19 | 121 | Kp at 2 h [10]: < 0.1 |
| O=C(NC1CC1)c1ccc(CN([C@@H]2CC(F)(F)CCNC2=O)S(=O)(=O)c2ccc(Cl)cc2)cc1 | 4 | 1.9 | 2.2 | Activity [12]: inactive; Activity [9]: inactive |
| CC(C)C[C@H](C(=O)NO)N(Cc1ccc2c(c1)OCO2)S(=O)(=O)c1ccc(Cl)cc1 | 2600 |  |  |  |
| CC1(C)CCCC(N(Cc2ccc(C(=O)NC3CC3)cc2)S(=O)(=O)c2ccc(Cl)cc2)C(=O)N1 (centres undefined) | > 20000 |  |  |  |
| CN(C)C(=O)c1ccc(CN(C2CCCCNC2=O)S(=O)(=O)c2ccc(Cl)cc2)cc1 (centres undefined) | 2000 |  |  |  |

More lines, main results first:

| IC50 [1] [nM] | microsomal CLint [2] [µL/min/mg] | microsomal CLint [3] [µL/min/mg] | SMILES | further results |
| --- | --- | --- | --- | --- |
| 40 | 51 | 203 | CC(C)C1CCNC(=O)C(N(Cc2ccc(C(=O)NC3CC3)cc2)S(=O)(=O)c2ccc(Cl)cc2)C1 (racemic) |  |
| 8 | 34 | 282 | CC(C)C[C@H](C(N)=O)N(Cc1ccc2c(c1)OCO2)S(=O)(=O)c1ccc(Cl)cc1 | solubility [4]: < 1 µg/mL; logD [5]: > 3 |
| 80 |  |  | NC(=O)c1ccc(CN([C@@H]2CCCCNC2=O)S(=O)(=O)c2ccc(Cl)cc2)cc1 |  |
| 15 | 36 | 655 | CC1(C)CCNC(=O)[C@H](N(Cc2ccc(C(=O)NC3CC3)cc2)S(=O)(=O)c2ccc(Cl)cc2)C1 |  |
| 30 | 9 | 72 | COc1ccc(CN([C@@H]2CC(F)(F)CCNC2=O)S(=O)(=O)c2ccc(Cl)cc2)cn1 | Papp A→B [6]: 28 ×10⁻⁶ cm/s; Ratio [7]: 2.2; Ratio [8]: 1; Activity [9]: Active; Kp at 2 h [10]: 0.06; concentration at 2 h [11]: 60 ng/g |
| 20 | 13 | 105 | COc1ccc(CN([C@@H]2CC(F)(F)CCNC2=O)S(=O)(=O)c2ccc(Cl)cc2)c(F)c1 |  |
| 120 | 93 | 110 | CC(C)(C)C1CCNC(=O)C(N(Cc2ccc(C(=O)NC3CC3)cc2)S(=O)(=O)c2ccc(Cl)cc2)C1 (racemic) |  |
| 6 | 45 | 191 | CC1(C)CCNC(=O)C(N(Cc2ccc(C(=O)NC3CC3)cc2)S(=O)(=O)c2ccc(Cl)cc2)C1 (centres undefined) |  |
| 20 | 19 | 39 | O=C(NC1CC1)c1ccc(CN(C2CC(C(F)(F)F)CCNC2=O)S(=O)(=O)c2ccc(Cl)cc2)cc1 (racemic) |  |
